In ChEMBL document CHEMBL3870318, “Inhibitor screening and enzymatic activity determination for autophagy target Atg4B using a gel electrophoresis-based assay” (Eur J Med Chem, 2016):
Blank lines part the entries; values can stand above or below the compound they belong to. The source made the active and inactive calls. The calls are words filed in the database; no cut-off is given here.

Assays:
Cysteine protease ATG4B [1] = molecular target: T1, Cysteine protease ATG4B (Homo sapiens, UniProt Q9Y4P1); test: Inhibition of Atg4B (unknown origin) using YFP-LC3B-EmGFP as substrate after 40 mins by FRET-based assay
T1 sequence (Q9Y4P1 whole entry): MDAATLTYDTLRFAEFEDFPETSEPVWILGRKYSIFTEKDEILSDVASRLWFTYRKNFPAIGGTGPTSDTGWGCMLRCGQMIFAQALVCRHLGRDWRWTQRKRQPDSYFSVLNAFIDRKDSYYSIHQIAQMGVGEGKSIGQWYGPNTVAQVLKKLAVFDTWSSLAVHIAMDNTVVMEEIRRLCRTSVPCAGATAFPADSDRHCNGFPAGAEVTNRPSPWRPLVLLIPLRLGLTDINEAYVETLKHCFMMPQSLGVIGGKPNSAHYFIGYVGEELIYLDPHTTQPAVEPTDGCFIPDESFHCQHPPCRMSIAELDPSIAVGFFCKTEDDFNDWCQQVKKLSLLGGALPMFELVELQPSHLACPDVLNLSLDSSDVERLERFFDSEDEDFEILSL

Cysteine protease ATG4B [2] = molecular target: T1, Cysteine protease ATG4B; test: Inhibition of human recombinant GST-tagged Atg4B expressed in Escherichia coli using LC3B-GST as substrate after 6 mins by SDS-PAGE assay
[3] = molecular target: T2, Cysteine protease ATG4B (Homo sapiens) (UniProt Q9Y4P1); test: Inhibition of human recombinant GST-tagged Atg4B expressed in Escherichia coli after 2 to 20 hrs by fluorescence assay
T2 sequence (whole entry): T1 sequence (Q9Y4P1 whole entry)
Procedure, shortened: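 Fluorogenic peptides of 8, 10, 12 or 16 residues matching pro-LC3B Glu105–Gly120 (N-terminal to scissile Gly120), each C-terminally capped with an aminocarboxycoumarin (ACC) tag. Cleavage by Atg4B at about 20 nM was followed by fluorescence release for up to 20 h.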

Cysteine protease ATG4B [4] = molecular target: T1, Cysteine protease ATG4B; test: Inhibition of wild type recombinant Atg4B (unknown origin) expressed in Escherichia coli BL21 DE3 using N-terminal His6-tagged LC3B-PLA2 as substrate after 60 mins by NBD-C6-HPC dye-based fluorescence assay
[5] = molecular target: T2, Cysteine protease ATG4B (Homo sapiens); test: Inhibition of human recombinant GST-tagged Atg4B expressed in Escherichia coli at 4 mM preincubated for 15 mins followed by LC3B-GST substrate addition after 6 mins by SDS-PAGE assay
Procedure, shortened: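 Recombinant human Atg4B (E. coli-expressed) at 0.625 ng/µL, preincubated 15 min with inhibitor. Then LC3B-GST (0.4 µg/µL) added in Tris-HCl buffer and incubated 6 min. Products resolved by SDS-PAGE and stained with Oriole. % uncleaved substrate derived by densitometry as OD(LC3B-GST)/(sum of all bands). Single representative experiment.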

[6] = molecular target: T2, Cysteine protease ATG4B (Homo sapiens); test: Inhibition of human recombinant GST-tagged Atg4B expressed in Escherichia coli at 40 mM using LC3B-GST as substrate measured after 6 mins by SDS-PAGE assay
Procedure, shortened: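 Recombinant human Atg4B (E. coli) at 0.625 ng/µL, with inhibitor dilutions of 0–40 mM, either preincubated 15 min or not preincubated. LC3B-GST (0.4 µg/µL) added in Tris-HCl buffer for 6 min. SDS-PAGE separation and Oriole staining followed. % uncleaved fusion protein derived from band optical densities. Single representative experiment.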

[7] = molecular target: T2, Cysteine protease ATG4B (Homo sapiens); test: Inhibition of human recombinant GST-tagged Atg4B expressed in Escherichia coli at 20 mM using LC3B-GST as substrate measured after 6 mins by SDS-PAGE assay
Procedure, shortened: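 Atg4B at 0.625 ng/µL in Tris-HCl was mixed with inhibitor without preincubation. [LC3B-GST] at 0.4 µg/µL was then added for 6 min. Products were resolved by SDS-PAGE and stained with Oriole fluorescent gel stain. Percent uncleaved substrate was taken by densitometry as OD(LC3B-GST)/[OD(LC3B-GST)+OD(GST)+OD(LC3B)]×100.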

[8] = molecular target: T2, Cysteine protease ATG4B (Homo sapiens); test: Inhibition of human recombinant GST-tagged Atg4B expressed in Escherichia coli at 5 mM preincubated for 15 mins followed by LC3B-GST substrate addition after 6 mins by SDS-PAGE assay
Procedure, shortened: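 Enzyme (0.625 ng/µL Atg4B, Tris-HCl buffer) was preincubated with inhibitor for 15 min before [LC3B-GST] (0.4 µg/µL) was added for 6 min. Samples were separated by SDS-PAGE and stained with Oriole. Densitometric optical densities of intact fusion protein, GST and LC3B gave percent uncleaved substrate.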

[9] = molecular target: T2, Cysteine protease ATG4B (Homo sapiens); test: Inhibition of human recombinant GST-tagged Atg4B expressed in Escherichia coli at 4 mM using LC3B-GST as substrate preincubated up to 20 mins followed by substrate addition measured after 6 mins by SDS-PAGE assay

IC50 (Cysteine protease ATG4B [1]): 1.3 µM | IC50 (Cysteine protease ATG4B [2]): 38 to 45 µM
Compound: O=C(O)C1=CC(=C(c2ccc(O)c(C(=O)O)c2)c2ccc(O)c(C(=O)O)c2)C=CC1=O [AURINTRICARBOXYLIC ACID]

inhibition [3]: Active | IC50 (Cysteine protease ATG4B [4]): 5.5 µM
Compound: O=c1oc2c(O)c(O)cc3c(=O)oc4c(O)c(O)cc1c4c23 [ELLAGIC ACID]

IC50 (Cysteine protease ATG4B [4]): 2.3 µM
Compound: O=C(O)c1cc(O)c(=O)c2c(O)c(O)ccc2c1 [7-DESHYDROXYPYROGALLIN-4-CARBOXYLIC ACID]

Compound: NC(=O)CI
inhibition [5]: Active | inhibition [6]: Active

inhibition [3]: Active
Compound: Cc1sc2nc(C3CCCCC3)nc(SCC(=O)N3CC(=O)Nc4ccccc43)c2c1C

IC50 (Cysteine protease ATG4B [1]): 0.63 µM
Compound: O=C(N[C@@H](Cc1ccccc1)C(=O)CCl)OCc1ccccc1

inhibition [7]: Active | inhibition [8]: Active | inhibition [9]: Active
Compound: CCN1C(=O)C=CC1=O

Compound: Cc1cc(O)c2c(=O)c3c(O)cc(O)c4c5c(O)cc(O)c6c(=O)c7c(O)cc(C)c8c1c2c(c34)c(c78)c65 [HYPERICIN]
IC50 (Cysteine protease ATG4B [1]): 57 µM
